{"source": "ChEMBL document CHEMBL3286371", "about": "“wALADin benzimidazoles differentially modulate the function of porphobilinogen synthase orthologs” (J Med Chem, 2014)", "key": {"[1]": {"target": "T1, Delta-aminolevulinic acid dehydratase (Escherichia coli (strain K12)) (UniProt P0ACB2)", "T1 sequence (whole entry)": "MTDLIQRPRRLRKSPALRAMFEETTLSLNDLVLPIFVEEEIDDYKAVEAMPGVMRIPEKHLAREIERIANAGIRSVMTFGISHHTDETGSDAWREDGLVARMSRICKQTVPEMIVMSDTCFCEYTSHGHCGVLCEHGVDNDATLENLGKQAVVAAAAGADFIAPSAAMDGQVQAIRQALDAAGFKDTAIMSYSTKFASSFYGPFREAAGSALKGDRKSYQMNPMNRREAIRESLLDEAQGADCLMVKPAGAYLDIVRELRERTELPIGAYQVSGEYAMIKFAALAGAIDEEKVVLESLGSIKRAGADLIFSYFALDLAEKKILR", "assay": "Stimulation of Escherichia coli recombinant PBGS using 5-ALA as substrate at […]"}, "[2]": {"target": "Delta-aminolevulinic acid dehydratase (Yersinia enterocolitica W22703) (UniProt F4MUJ9)", "sequence (F4MUJ9 as listed by the source)": "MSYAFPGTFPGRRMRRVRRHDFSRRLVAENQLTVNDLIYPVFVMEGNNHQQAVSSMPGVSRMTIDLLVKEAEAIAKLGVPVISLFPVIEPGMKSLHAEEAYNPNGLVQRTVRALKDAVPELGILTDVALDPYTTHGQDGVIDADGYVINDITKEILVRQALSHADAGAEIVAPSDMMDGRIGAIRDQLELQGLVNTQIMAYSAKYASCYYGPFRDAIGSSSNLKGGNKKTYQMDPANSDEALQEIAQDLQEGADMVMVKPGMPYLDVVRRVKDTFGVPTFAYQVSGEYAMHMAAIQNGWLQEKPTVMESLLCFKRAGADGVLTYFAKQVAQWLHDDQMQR", "assay": "Inhibition of Yersinia enterocolitica recombinant PBGS expressed in Escherichia coli using 5-ALA as substrate at […]"}, "Toxoplasma gondii [3]": {"test_system": "Toxoplasma gondii", "assay": "Inhibition of Toxoplasma gondii recombinant PBGS using 5-ALA as substrate at […]"}, "[4]": {"target": "Delta-aminolevulinic acid dehydratase (Yersinia enterocolitica W22703) (UniProt F4MUJ9)", "assay": "Stimulation of Yersinia enterocolitica recombinant PBGS expressed in Escherichia coli using 5-ALA as substrate at […]"}, "[5]": {"target": "T1, Delta-aminolevulinic acid dehydratase (Escherichia coli (strain K12))", "assay": "Inhibition of Escherichia coli recombinant PBGS using 5-ALA as substrate at […]"}, "[6]": {"target": "T2, Delta-aminolevulinic acid dehydratase, chloroplastic (Pisum sativum, UniProt P30124)", "T2 sequence (P30124 whole entry)": "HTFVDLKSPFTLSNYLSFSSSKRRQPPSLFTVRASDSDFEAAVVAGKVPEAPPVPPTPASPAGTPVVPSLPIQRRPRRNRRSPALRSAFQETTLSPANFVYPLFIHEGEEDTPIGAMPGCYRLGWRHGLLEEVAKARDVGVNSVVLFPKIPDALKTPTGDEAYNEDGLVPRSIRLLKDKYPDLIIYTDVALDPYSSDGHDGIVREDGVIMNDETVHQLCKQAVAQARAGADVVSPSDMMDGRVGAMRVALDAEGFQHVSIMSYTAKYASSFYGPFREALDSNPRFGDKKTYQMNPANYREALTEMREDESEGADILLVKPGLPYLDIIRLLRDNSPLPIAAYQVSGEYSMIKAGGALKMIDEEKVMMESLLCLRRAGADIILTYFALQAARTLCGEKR", "assay": "Inhibition of Pisum sativum PBGS using 5-ALA as substrate", "parameters": "species or system Lathyrus oleraceus", "outline": "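Pea (P. sativum) PBGS at 300 nM subunit in 100 mM BTP-HCl pH 8.5 with 1 mM MgCl2, 5 mM DTT and 0.2 mM 5-ALA, 15 min at 36 °C. Porphobilinogen detected with Ehrlich's reagent. Activity normalized to 6.7% DMSO control as 100%. IC50 from variable-slope normalized-response fit.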"}, "[7]": {"target": "Delta-aminolevulinic acid dehydratase (Pseudomonas aeruginosa (strain ATCC 15692 / PAO1 / 1C / PRS 101 / LMG12228)) (UniProt Q59643)", "sequence (Q59643 whole entry)": "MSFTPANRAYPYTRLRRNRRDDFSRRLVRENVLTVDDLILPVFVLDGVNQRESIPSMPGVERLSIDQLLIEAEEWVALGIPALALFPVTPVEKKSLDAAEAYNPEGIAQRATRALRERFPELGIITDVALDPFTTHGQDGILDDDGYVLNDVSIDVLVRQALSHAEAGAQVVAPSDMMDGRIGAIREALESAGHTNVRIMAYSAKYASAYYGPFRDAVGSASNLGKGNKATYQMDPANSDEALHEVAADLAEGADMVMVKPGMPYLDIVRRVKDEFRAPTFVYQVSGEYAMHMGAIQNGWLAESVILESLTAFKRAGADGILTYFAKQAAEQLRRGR", "assay": "Inhibition of Pseudomonas aeruginosa PAO1 recombinant PBGS using 5-ALA as substrate at […]"}, "Toxoplasma gondii [8]": {"test_system": "Toxoplasma gondii", "assay": "Stimulation of Toxoplasma gondii recombinant PBGS using 5-ALA as substrate at […]"}, "[9]": {"target": "Delta-aminolevulinic acid dehydratase (Pseudomonas aeruginosa (strain ATCC 15692 / PAO1 / 1C / PRS 101 / LMG12228)) (UniProt Q59643)", "assay": "Stimulation of Pseudomonas aeruginosa PAO1 recombinant PBGS using 5-ALA as substrate at […]"}, "[10]": {"target": "T3, Delta-aminolevulinic acid dehydratase (Drosophila melanogaster, UniProt Q9VTV9)", "T3 sequence (Q9VTV9 whole entry)": "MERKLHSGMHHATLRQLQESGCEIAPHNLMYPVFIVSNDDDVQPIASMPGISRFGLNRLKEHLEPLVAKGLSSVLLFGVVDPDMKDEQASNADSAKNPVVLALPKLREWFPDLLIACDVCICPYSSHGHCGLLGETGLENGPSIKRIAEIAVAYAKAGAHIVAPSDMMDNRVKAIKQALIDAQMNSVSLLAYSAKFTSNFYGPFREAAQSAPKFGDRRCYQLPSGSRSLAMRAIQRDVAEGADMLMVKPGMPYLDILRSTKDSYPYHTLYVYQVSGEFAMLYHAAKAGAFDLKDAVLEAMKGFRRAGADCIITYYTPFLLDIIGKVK", "assay": "Inhibition of Drosophila melanogaster recombinant PBGS using 5-ALA as substrate"}, "[11]": {"target": "T4, Delta-aminolevulinic acid dehydratase (Wolbachia sp. subsp. Brugia malayi (strain TRS), UniProt Q5GSR3)", "T4 sequence (Q5GSR3 whole entry)": "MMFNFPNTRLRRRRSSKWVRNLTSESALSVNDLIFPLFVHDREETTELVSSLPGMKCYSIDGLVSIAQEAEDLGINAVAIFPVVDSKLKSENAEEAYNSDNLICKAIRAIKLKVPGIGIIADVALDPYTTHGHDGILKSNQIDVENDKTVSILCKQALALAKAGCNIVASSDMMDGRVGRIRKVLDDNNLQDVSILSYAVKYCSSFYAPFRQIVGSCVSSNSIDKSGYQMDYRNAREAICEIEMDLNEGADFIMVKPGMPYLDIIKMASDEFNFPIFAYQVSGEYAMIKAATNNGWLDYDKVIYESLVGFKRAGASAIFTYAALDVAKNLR", "assay": "Inhibition of C-terminal His-tagged Wolbachia PBGS using 5-ALA as substrate"}, "[12]": {"target": "T5, Delta-aminolevulinic acid dehydratase (Homo sapiens, UniProt P13716)", "T5 sequence (P13716 whole entry)": "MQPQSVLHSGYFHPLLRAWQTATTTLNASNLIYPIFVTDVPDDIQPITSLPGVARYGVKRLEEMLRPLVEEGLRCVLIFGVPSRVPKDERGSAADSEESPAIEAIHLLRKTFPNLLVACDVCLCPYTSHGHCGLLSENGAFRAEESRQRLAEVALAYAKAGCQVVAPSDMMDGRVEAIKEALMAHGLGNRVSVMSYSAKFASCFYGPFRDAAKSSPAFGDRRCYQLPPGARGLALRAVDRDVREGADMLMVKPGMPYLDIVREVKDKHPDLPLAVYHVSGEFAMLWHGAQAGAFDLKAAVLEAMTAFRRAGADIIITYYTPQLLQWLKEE", "assay": "Inhibition of human PBGS using 5-ALA as substrate"}, "[13]": {"target": "Delta-aminolevulinic acid dehydratase (Pseudomonas aeruginosa (strain ATCC 15692 / PAO1 / 1C / PRS 101 / LMG12228), UniProt Q59643)", "sequence (Q59643 whole entry)": "as the sequence (Q59643 whole entry) above", "assay": "Inhibition of Pseudomonas aeruginosa PAO1 recombinant PBGS using 5-ALA as substrate", "outline": "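Turnover kept at or below 30%. Porphobilinogen measured with Ehrlich's reagent. IC50 by variable-slope fit of activity normalized to DMSO control.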"}}, "note": "Active and inactive are the calls of the source. The rule behind the calls is not given here.", "data": [{"smiles": "Cn1cnc2cc(C(=O)O)ccc21", "values": [{"measurement": "Smax", "setting": "[1]", "result": 100, "unit": "%"}, {"measurement": "inhibition", "setting": "[2]", "result": "inactive"}, {"measurement": "inhibition", "setting": "Toxoplasma gondii [3]", "result": "inactive"}, {"measurement": "Smax", "setting": "[4]", "result": 100, "unit": "%"}, {"measurement": "inhibition", "setting": "[5]", "result": "inactive"}, {"measurement": "IC50", "setting": "[6]", "result": 257, "unit": "µM"}, {"measurement": "inhibition", "setting": "[7]", "result": "inactive"}, {"measurement": "Smax", "setting": "Toxoplasma gondii [8]", "result": 100, "unit": "%"}, {"measurement": "Smax", "setting": "[9]", "result": 100, "unit": "%"}, {"measurement": "IC50", "setting": "[10]", "result": "> 1000", "unit": "µM"}]}, {"smiles": "Cc1cccc(Cn2cnc3cc(C(=O)O)ccc32)c1", "values": [{"measurement": "Smax", "setting": "[1]", "result": 100, "unit": "%"}, {"measurement": "inhibition", "setting": "[2]", "result": "inactive"}, {"measurement": "inhibition", "setting": "Toxoplasma gondii [3]", "result": "inactive"}, {"measurement": "IC50", "setting": "[11]", "result": 134, "unit": "µM"}, {"measurement": "Smax", "setting": "[4]", "result": 100, "unit": "%"}, {"measurement": "inhibition", "setting": "[5]", "result": "inactive"}, {"measurement": "IC50", "setting": "[6]", "result": 95.9, "unit": "µM"}, {"measurement": "inhibition", "setting": "[7]", "result": "inactive"}, {"measurement": "Smax", "setting": "Toxoplasma gondii [8]", "result": 100, "unit": "%"}, {"measurement": "IC50", "setting": "[12]", "result": 222, "unit": "µM"}, {"measurement": "Smax", "setting": "[9]", "result": 100, "unit": "%"}, {"measurement": "IC50", "setting": "[10]", "result": 371, "unit": "µM"}]}, {"smiles": "O=C(NCCc1nc2cccc(C(=O)O)c2n1Cc1cccc(C(F)(F)F)c1)c1cccs1", "values": [{"measurement": "Smax", "setting": "[1]", "result": 100, "unit": "%"}, {"measurement": "IC50", "setting": "[11]", "result": 164, "unit": "µM"}, {"measurement": "Smax", "setting": "[4]", "result": 118, "unit": "%"}, {"measurement": "inhibition", "setting": "[5]", "result": "inactive"}, {"measurement": "IC50", "setting": "[6]", "result": "> 500", "unit": "µM"}, {"measurement": "inhibition", "setting": "[7]", "result": "inactive"}, {"measurement": "Smax", "setting": "Toxoplasma gondii [8]", "result": 113, "unit": "%"}, {"measurement": "Smax", "setting": "[9]", "result": 100, "unit": "%"}, {"measurement": "IC50", "setting": "[10]", "result": "> 1000", "unit": "µM"}]}, {"smiles": "O=C(O)c1ccc2c(c1)ncn2Cc1cccc(C(F)(F)F)c1", "values": [{"measurement": "IC50", "setting": "[13]", "result": 94, "unit": "µM"}, {"measurement": "Smax", "setting": "[1]", "result": 100, "unit": "%"}, {"measurement": "inhibition", "setting": "[2]", "result": "inactive"}, {"measurement": "inhibition", "setting": "Toxoplasma gondii [3]", "result": "inactive"}, {"measurement": "IC50", "setting": "[11]", "result": 13, "unit": "µM"}, {"measurement": "Smax", "setting": "[4]", "result": 100, "unit": "%"}, {"measurement": "inhibition", "setting": "[5]", "result": "inactive"}, {"measurement": "IC50", "setting": "[6]", "result": 18.5, "unit": "µM"}, {"measurement": "inhibition", "setting": "[7]", "result": "inactive"}, {"measurement": "Smax", "setting": "Toxoplasma gondii [8]", "result": 100, "unit": "%"}, {"measurement": "IC50", "setting": "[12]", "result": 197, "unit": "µM"}, {"measurement": "Smax", "setting": "[9]", "result": 100, "unit": "%"}, {"measurement": "IC50", "setting": "[10]", "result": 340, "unit": "µM"}]}, {"smiles": "O=C(O)c1ccc2c(c1)ncn2Cc1ccccc1", "values": [{"measurement": "Smax", "setting": "[1]", "result": 100, "unit": "%"}, {"measurement": "inhibition", "setting": "[2]", "result": "inactive"}, {"measurement": "inhibition", "setting": "Toxoplasma gondii [3]", "result": "inactive"}, {"measurement": "IC50", "setting": "[11]", "result": 197, "unit": "µM"}, {"measurement": "Smax", "setting": "[4]", "result": 100, "unit": "%"}, {"measurement": "inhibition", "setting": "[5]", "result": "inactive"}, {"measurement": "IC50", "setting": "[6]", "result": 182, "unit": "µM"}, {"measurement": "inhibition", "setting": "[7]", "result": "inactive"}, {"measurement": "Smax", "setting": "Toxoplasma gondii [8]", "result": 100, "unit": "%"}, {"measurement": "IC50", "setting": "[12]", "result": 213, "unit": "µM"}, {"measurement": "Smax", "setting": "[9]", "result": 100, "unit": "%"}, {"measurement": "IC50", "setting": "[10]", "result": 1030, "unit": "µM"}]}, {"smiles": "O=C(O)c1ccc2nc(CCNC(=O)c3cccs3)n(Cc3cccc(C(F)(F)F)c3)c2c1", "values": [{"measurement": "Smax", "setting": "[1]", "result": 100, "unit": "%"}, {"measurement": "IC50", "setting": "[11]", "result": 317, "unit": "µM"}, {"measurement": "Smax", "setting": "[4]", "result": 131, "unit": "%"}, {"measurement": "inhibition", "setting": "[5]", "result": "inactive"}, {"measurement": "IC50", "setting": "[6]", "result": 89, "unit": "µM"}, {"measurement": "inhibition", "setting": "[7]", "result": "inactive"}, {"measurement": "Smax", "setting": "[9]", "result": 100, "unit": "%"}, {"measurement": "IC50", "setting": "[10]", "result": 257, "unit": "µM"}]}]}
